Assay outcomes: PubChem, several laboratories
CTSL1 counter = Fasciola hepatica cathepsin L1 inhibitors, primary screen, counter-screen for PFM18AAP inhibitor project, biochemical, QFRET, fluorogenic peptide substrate; recombinant F. hepatica cathepsin L1, Z-Leu-Arg-MCA fluorescence; inhibition, % at 5.96 µM; actives 0.49% (n = 300,000); AID 1906, 2009;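 active = inhibition above the mean of all tested compounds plus 3 SD, set per screening campaign, cut at about 17% in these data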;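 also: 0% = plate median of test compound wells and 100% = 1 µM Z-Phe-Ala-diazomethylketone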
PAD4 FP inh = human PAD4 inhibitors, primary screen, biochemical, fluorescence polarization, 1536-well format; inhibition, % at 6.36 µM; recombinant PAD4, RCA probe fluorescence polarization; actives 0.41% (n = 330,000); AID 485272, 2010;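 active = percent inhibition above a cutoff equal to the mean of all tested compounds plus 3 SD, cut at about 15% in these data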;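 also: 0% = PAD4 with RCA probe and DMSO and 100% = probe without PAD4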
Apaf1 inhib = inhibitors of human Apaf-1 apoptosome, primary screen, biochemical, DEVD-Rh110 fluorescence, uHTS | reconstituted apoptosome caspase-3 activity | inhibition, % at 20 µM | actives 0.71% (n = 330,000) | AID 489030, 2010; active = inhibition of at least 40% at 20 µM;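 also: plate controls were DMSO wells for no effect and DEVD-CHO caspase inhibitor wells for full effect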
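detection = Rh110 fluorescence intensity | test system = biochemical Apaf-1 apoptosome reconstitution | also added = cytochrome c and DEVD-Rh110 substrate | schedule = 30 min plus 50 min, RT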
GSTO1 inh = inhibitors of recombinant GSTO1, primary screen, counter-screen for RBBP9 inhibitor project, biochemical, fluorescence polarization; Glutathione S-transferase omega-1 (Homo sapiens), P78417; activity-based probe fluorescence polarization; inhibition, % at 5.96 µM; actives 1.1% (n = 300,000); AID 1974, 2009;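 active = inhibition above the campaign mean inhibition plus 3 SD, cut at about 35% in these data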;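 also: 0% = GSTO1-1 with DMSO and 100% = wells lacking GSTO1-1 enzyme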
TDP2 absorb = human TDP2 enzyme inhibitors, primary screen, biochemical, epi absorbance, recombinant enzyme; Tyrosyl-DNA phosphodiesterase 2 (Homo sapiens), O95551; T5PNP hydrolysis, p-nitrophenol absorbance 415 nm; actives 0.34% (n = 370,000); inhibition, % at 12.8 µM; AID 720702, 2013;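 active = inhibition above the mean of all tested compounds plus 3 SD, set per campaign, cut at about 25% in these data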;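 also: 0% = DMSO with enzyme and 100% = buffer with substrate but no TDP2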
Target sequence (O95551 whole entry, looked up): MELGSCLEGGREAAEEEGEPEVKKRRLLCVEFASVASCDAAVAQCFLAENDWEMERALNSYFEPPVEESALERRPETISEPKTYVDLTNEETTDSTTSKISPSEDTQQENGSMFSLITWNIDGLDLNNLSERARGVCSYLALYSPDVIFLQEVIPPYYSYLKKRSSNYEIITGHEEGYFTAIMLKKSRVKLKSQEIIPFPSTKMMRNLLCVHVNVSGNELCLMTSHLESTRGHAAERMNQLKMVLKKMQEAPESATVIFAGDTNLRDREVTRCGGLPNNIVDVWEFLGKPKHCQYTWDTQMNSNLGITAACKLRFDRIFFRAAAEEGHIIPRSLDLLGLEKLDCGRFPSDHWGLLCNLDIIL
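System: recombinant human TDP2 / Amount: 120 nM TDP2 per well / Also added: 5 mM T5PNP chromogenic substrate / Doses: 12.8 µM single point, 1% DMSO / Incubation: 2 h at 37 °C / Detection: p-Nitrophenol epi absorbance / Evaluation: % inhibition relative to enzyme-containing and enzyme-free wells / Repeats: singlicate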
Apaf-1 inh conf2 = Apaf-1 inhibitors, single-dose retest, confirmation, biochemical, fluorescence, DEVD-Rh110, 20 µM. shares compounds with Apaf1 inhib. reconstituted apoptosome, caspase-3 DEVD-Rh110 fluorescence. inhibition, % at 20 µM. actives 25% (n = 1,800). AID 504614, 2011;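 active = mean inhibition of at least 40% at 20 µM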;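 also: plate controls were DMSO wells for no effect and DEVD-CHO caspase inhibitor control wells for full effect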
Rh110 quench = Rh110 fluorescence interference by putative Apaf-1 inhibitors, confirmation, artefact control for Apaf-1 inhibitor project, biochemical, 20 µM; shares compounds with Apaf1 inhib; quenched caspase reaction; activation (fluorescence interference), % at 20 µM; 1,800 tested, under 10 active;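 active = signal rise of 40% or more at 20 µM, treated as a fluorescence artifact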
Apaf1 inh interf = fluorescence interference of Apaf-1 inhibitor hits, dose response, artefact control for Apaf-1 inhibitor project; shares compounds with Apaf1 inhib; fluorescence interference counterscreen, Apaf-1 assay format; IC50, µM; 460 tested, under 10 active; call rule not given here
* = called active by the depositor; . = not tested or not shown. In the library only some 1.8% were active in any assay of this set; here they are far more common.

SMILES	CTSL1 counter	PAD4 FP inh	Apaf1 inhib	GSTO1 inh	TDP2 absorb	Apaf-1 inh conf2	Rh110 quench	others
Fc1ccc(-c2nn(-c3ccccc3)cc2CNCc2ccccc2)cc1	-1.0	-7.0	20.3	1.9	-9.0	.	.
CCOc1cc(C(c2c(C)[nH][nH]c2=O)c2c(C)[nH][nH]c2=O)ccc1OS(=O)(=O)c1ccc(C)cc1	-1.3	-7.2	40.6*	-18.9	-0.5	25.5	18.9
Oc1ccc(C[C@@H]2CNCCN2CCC23CC4CC(CC(C4)C2)C3)cc1	-3.5	4.2	47.0*	1.6	-2.6	1.5	5.1
COCC(=O)O[C@]1(CCN(C)CCCc2nc3ccccc3[nH]2)CCc2cc(F)ccc2[C@@H]1C(C)C	-9.7	1.4	54.3*	-1.3	1.7	22.9	3.6
COC(=O)C1CN(C2CC2)CCS(=O)(=O)N1Cc1cn(Cc2ccc(F)cc2)nn1 (stereo not given)	.	.	.	.	10.1	.	.
COc1ccc(-c2nc3c(C)cc(Br)cn3c2Cc2ccccc2C(F)(F)F)cc1OC	.	.	.	.	-8.5	.	.
COCCSc1nnc(-c2cccnc2)n1Cc1ccccc1	.	.	.	.	-6.6	.	.
Cc1ccc(-n2nc3ccc(N)cc3n2)c(C)c1	2.6	-19.1	68.1*	34.0	11.8	31.6	13.7
CC(C)NC[C@@H](O)c1ccc(O)c(O)c1	-7.1	-9.2	42.7*	5.8	6.6	13.9	5.5
Cc1cc(N2CCNC[C@H]2C)ccc1N1CCN(Cc2ccccc2)[C@H](C)C1	.	.	.	.	-2.7	.	.
CC(=O)Nc1ccc(C(=O)COC(=O)c2nc3nc(C)cc(C)n3n2)cc1	.	-2.1	41.2*	.	-2.2	10.0	2.3
Cc1cc(Nc2cccc(Cl)c2)nc(NCc2ccccc2)n1	0.8	-2.8	43.0*	-12.0	-4.4	14.5	6.0
CN(C=[N+](C)C)c1cccc2c1C(=O)c1ccccc1C2=O	-0.8	-5.7	43.0*	2.9	3.5	21.2	13.2
Cc1sc2ncnc(Sc3ccccc3C(=O)O)c2c1C	-3.5	6.4	1.8	-8.6	-8.3	.	.
CC1=NN(c2ccccc2)C(=O)/C1=C/c1ccc(Cl)cc1	.	.	95.9*	.	70.6*	16.1	-2.3
O=S(=O)(c1ccccc1)N(c1ccccc1)S(=O)(=O)c1ccccc1	.	.	.	.	-11.5	.	.
COC(=O)c1cc2c(c3c4ccccc4n(S(=O)(=O)c4ccc(OC)cc4)c13)C(=O)N(Cc1ccc(N(C)C)cc1)C2	.	.	.	.	1.9	.	.
Cc1coc2c1C(=O)C(=O)c1c-2ccc2c1CCCC2(C)C	15.8	-0.9	76.6*	27.9	9.6	59.3*	9.9	Apaf1 inh interf=>100
O=C(N/N=C\C=C\c1ccc([N+](=O)[O-])o1)c1cccs1	.	.	49.0*	.	-15.7	8.0	6.5
O=C(NCCc1ccccc1)OCc1cn(-c2cccc(Cl)c2)nn1	.	.	.	.	3.1	.	.
CCC(C)[C@H]1CN=C(N)N1CCc1cc(C(F)(F)F)cc(C(F)(F)F)c1 (stereo not given in full)	2.3	-0.1	56.5*	6.0	-16.7	22.1	-2.5
COCCNC(=O)c1c(N)n(-c2ccccc2)c2nc3ccccc3nc12	-2.0	-16.6	81.3*	5.8	23.9	23.8	5.5
O=C(NCCCN1CCc2ccccc2C1)C1CCN(c2nnc(-n3cccc3)s2)CC1	3.6	0.8	51.3*	1.1	-11.6	24.5	9.3
